{
  "source": "paper PMC6482957",
  "about": "(Nature structural & molecular biology, 2018)",
  "molecules": {"B1": {"name": "N1671A: p300 BRPHZT loss-of-function mutation of ZZ (protein)", "chain": "TQSSPAPGQSKKKIFKPEELRQALMPTLEALYRQDPESLPFRQPVDPQLLGIPDYFDIVKSPMDLSTIKRKLDTGQYQEPWQYVDDIWLMFNNAWLYNRKTSRVYKYCSKLSEVFEQEIDPVMQSLGYCCGRKLEFSPQTLCCYGKQLCTIPRDATYYSYQNRYHFCEKCFNEIQGESVSLGDDPSQPQTTINKEQFSKRKNDTLDPELFVECTECGRKMHQICVLHHEIIWPAGFVCDGCLKKSARTRKENKFSAKRLPSTRLGTFLENRVNDFLRRQNHPESGEVTVRVVHASDKTVEVKPGMKARFVDSGEMAESFPYRTKALFAFEEIDGVDLCFFGMHVQEYGSDCPPPNQRRVYISYLDSVHFFRPKCLRTAVYHEILIGYLEYVKKLGYTTGHIWACPPSEGDDYIFHCHPPDQKIPKPKRLQEWYKKMLDKAVSERIVHDYKDIFKQATEDRLTSAKELPYFEGDFWPNVLEESIKELEQEEEERKREENTSNESTDVTKGDSKNAKKKNNKKTSKNKSSLSRGNKKKPGMPNVSNDLSQKLYATMEKHKEVFFVIRLIAGPAANSLPPIVDPDPLIPCDLMDGRDAFLTLARDKHLEFSSLRRAQWSTMCMLVELHTQSQDRFVYTCAECKHHVETRWHCTVCEDYDLCITCYNTKNHDHKMEKLGLGLDDESNNQQAAATQSPGDSRRLSIQRCIQSLVHACQCRNANCSLPSCQKMKRVVQHTKGCKRKTNGGCPICKQLIALCCYHAKHCQENKCPVPFCLNIKQKLRQQQLQHRLQQAQMLRR", "modifications": "left off: FLAG, end not stated, kept"}, "B2": {"name": "WT p300-BRPHZT: p300 BD-RING-PHD-HAT-ZZ-TAZ2 region (BRPHZT, amino acids 1035–1830) (protein)", "chain": "B1 chain with A637N", "modifications": "left off: FLAG, end not stated, kept"}, "B3": {"name": "D1690A (protein)", "chain": "B1 chain with A637N, D656A", "modifications": "left off: FLAG, end not stated, kept"}, "B4": {"name": "N1132A: p300 BRPHZT BD mutation that abrogates acetyllysine binding (protein)", "chain": "B1 chain with N98A, A637N", "modifications": "left off: FLAG, end not stated, kept"}, "B5": {"name": "p300 BD-RING-PHD region (aa 1047–1278) (domain or fragment)", "chain": "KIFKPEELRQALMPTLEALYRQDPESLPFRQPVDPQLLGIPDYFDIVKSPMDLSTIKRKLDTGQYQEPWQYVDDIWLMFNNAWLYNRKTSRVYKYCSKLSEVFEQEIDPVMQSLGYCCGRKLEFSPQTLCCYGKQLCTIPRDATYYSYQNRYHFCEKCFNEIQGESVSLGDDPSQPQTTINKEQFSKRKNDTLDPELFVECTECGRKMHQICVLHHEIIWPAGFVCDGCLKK"}, "B6": {"name": "HAT domain: p300 HAT domain (aa 1287–1663, Y1467F) (protein)", "chain": "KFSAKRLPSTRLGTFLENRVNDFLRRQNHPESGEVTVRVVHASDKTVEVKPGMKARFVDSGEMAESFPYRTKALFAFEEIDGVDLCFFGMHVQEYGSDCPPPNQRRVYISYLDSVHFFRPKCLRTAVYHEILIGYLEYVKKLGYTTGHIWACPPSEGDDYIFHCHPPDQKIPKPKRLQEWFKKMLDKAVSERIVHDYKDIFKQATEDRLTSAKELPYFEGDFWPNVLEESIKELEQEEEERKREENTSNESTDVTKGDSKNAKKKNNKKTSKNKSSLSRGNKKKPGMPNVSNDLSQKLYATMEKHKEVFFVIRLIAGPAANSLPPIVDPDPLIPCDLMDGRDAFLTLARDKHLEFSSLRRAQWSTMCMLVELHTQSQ", "modifications": "left off: His-tag, N-terminal, cleaved"}, "B7": {"name": "HAT-ZZ: HAT-ZZ domain (aa 1287–1713, Y1467F) (protein)", "chain": "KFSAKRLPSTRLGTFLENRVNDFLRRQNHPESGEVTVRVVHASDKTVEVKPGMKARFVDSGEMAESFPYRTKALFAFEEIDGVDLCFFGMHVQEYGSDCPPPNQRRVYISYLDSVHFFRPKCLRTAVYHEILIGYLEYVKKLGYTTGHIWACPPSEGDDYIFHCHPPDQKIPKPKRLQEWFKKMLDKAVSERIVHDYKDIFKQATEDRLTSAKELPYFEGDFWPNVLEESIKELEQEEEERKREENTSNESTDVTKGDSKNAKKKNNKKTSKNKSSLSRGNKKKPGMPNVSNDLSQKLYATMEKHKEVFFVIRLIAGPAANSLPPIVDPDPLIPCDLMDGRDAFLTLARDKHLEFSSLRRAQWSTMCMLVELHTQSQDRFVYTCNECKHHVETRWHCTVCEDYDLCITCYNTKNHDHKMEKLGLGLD", "modifications": "left off: His-tag, N-terminal, cleaved"}},
  "key": {"p300-ZZ": {"test_system": "p300-ZZ", "test": "1H,15N HSQC NMR titration, p300-ZZ", "format": "binding, human", "method_in_brief": "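Human p300 ZZ (aa 1663–1713) carried an N-terminal His-tag and was expressed in BL21(DE3) RIL in M9 with 15NH4Cl and 0.05 mM ZnCl2. Induction was 0.2 mM IPTG, overnight at 18 °C. Protein was Ni-NTA purified and the tag cleaved. 0.1 mM sample in 20 mM Tris-HCl pH 7.0, 100 mM NaCl, 5 mM DTT, 8% D2O. Unlabeled HAT domain (1:2) was added first, then H3 peptide; chemical shift changes were monitored at 298K.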"}, "[1]": {"test_system": "histone acetylation in H1299 cells", "test": "Histone acetylation levels in H1299 stable cells", "format": "cell-based, human", "details": "n = 3; for H3K4, H3K9 and H4 acetylation / Increase of H3K18 and H3K27 acetylation: p300-BRPHZT"}, "[2]": {"test_system": "chromatin of H1299 cells (FLAG, H3K18ac, H3K27ac)", "test": "ChIP-seq / ChIP-qPCR in H1299 stable cells", "format": "cell-based, human", "details": "for Chromatin binding / H3K18ac and H3K27ac occupancies: ChIP-seq, H1299", "method_in_brief": "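H1299 cells (RPMI, 10% FBS) were lentivirally transduced with FLAG-p300-BRPHZT (wild type or mutant) and blasticidin-selected for 4–6 days. Cells were crosslinked with 1% formaldehyde for 10 min, quenched with 125 mM glycine, and nuclei were lysed in 1% SDS buffer and sonicated. Chromatin was immunoprecipitated overnight at 4 °C with 2–4 μg antibody, washed in low-salt, high-salt and LiCl buffers, and reverse-crosslinked. DNA went to SYBR qPCR (IgG or H3 normalization, two negative-control loci) or sequencing.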"}, "chromatin in H1299 cells": {"test_system": "chromatin in H1299 cells", "test": "Chromatin association of FLAG-p300BRPHZT", "format": "cell-based, human", "details": "H1299 stable cells, ChIP-western and salt fractionation", "method_in_brief": "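H1299 cells stably expressing FLAG-p300-BRPHZT variants were used. For protein-ChIP, cells were formaldehyde-crosslinked and nuclear lysates sonicated, then pulled down overnight at 4 °C on anti-FLAG M2 agarose. Beads were washed in low-salt, high-salt and LiCl buffers, and bound protein was read by western blot. For salt fractionation, cells were swollen in hypotonic HEPES buffer and nuclei isolated, then nuclei were extracted 30 min at 4 °C in glycerol wash buffer with 75 mM NaCl and the supernatant collected.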"}, "[3]": {"molecular_target": "T1, p300 HAT-ZZ domain (aa 1287–1713, Y1467F) (human, UniProt Q09472 1287-1713, Y1467F)", "T1 sequence": "B7 chain", "test": "NMR titration"}, "[4]": {"test_system": "BD-RING-PHD (BRP) region of p300", "test": "1H,15N HSQC NMR titration, p300 BD-RING-PHD", "format": "binding, human", "details": "15N-labeled BD-RING-PHD, 298K, pH 7.0"}, "[5]": {"molecular_target": "T2, human p300 ZZ domain (aa 1663–1713) (human, UniProt Q09472 1663-1713)", "T2 sequence": "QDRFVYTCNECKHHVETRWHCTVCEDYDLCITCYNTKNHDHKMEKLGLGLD", "test": "crystal structure"}, "[6]": {"molecular_target": "T2, human p300 ZZ domain (aa 1663–1713)", "test": "NMR titration"}},
  "note": "Changes are numbered by the printed parent chain. Numbers in names are those of the source.",
  "data": [
    {"molecule": "H4_1–9(Ser1): H4_1–9(Ser1) (SGRGKGGKG)", "values": [
      {"measurement": "Binding to p300-ZZ", "setting": "p300-ZZ; authors' conclusion from NMR titration", "result": "almost negligible binding"}
    ]},
    {"molecule": "B1", "values": [
      {"measurement": "H3K4, H3K9 and H4 acetylation", "setting": "[1]", "result": "without affecting"},
      {"measurement": "Increase of H3K18 and H3K27 acetylation", "setting": "[1]", "result": "greatly attenuated"},
      {"measurement": "Chromatin binding", "setting": "[2]", "result": "incapable of gaining the chromatin binding"},
      {"measurement": "H3K18ac and H3K27ac occupancies", "setting": "[2]", "result": "no increase"},
      {"measurement": "Association of p300 BRPHZT with chromatin", "setting": "chromatin in H1299 cells", "result": "substantially reduced"}
    ]},
    {"molecule": "B2", "values": [
      {"measurement": "Global levels of acetylation at all sites tested", "setting": "[1]; whole cell extract", "result": "increased"},
      {"measurement": "H3K18ac and H3K27ac occupancies", "setting": "[2]", "result": "evident increase"},
      {"measurement": "Number of p300-BRPHZT binding sites (FLAG ChIP-seq)", "setting": "[2]; M2 Flag antibody, H1299, MACS p ≤1e−8", "result": 679}
    ]},
    {"molecule": "B3", "values": [
      {"measurement": "H3K4, H3K9 and H4 acetylation", "setting": "[1]", "result": "without affecting"},
      {"measurement": "Increase of H3K18 and H3K27 acetylation", "setting": "[1]", "result": "greatly attenuated"},
      {"measurement": "Chromatin binding", "setting": "[2]", "result": "incapable of gaining the chromatin binding"},
      {"measurement": "H3K18ac and H3K27ac occupancies", "setting": "[2]", "result": "no increase"},
      {"measurement": "Association of p300 BRPHZT with chromatin", "setting": "chromatin in H1299 cells", "result": "substantially reduced"}
    ]},
    {"molecule": "B4", "values": [
      {"measurement": "p300-BRPHZT occupancy and H3K18ac and H3K27ac levels at target gene regions", "setting": "[2]; ChIP-qPCR, H1299, n = 3", "result": "decrease"},
      {"measurement": "Association of p300 BRPHZT with chromatin", "setting": "chromatin in H1299 cells", "result": "substantially reduced"}
    ]},
    {"molecule": "B5", "values": [
      {"measurement": "binding result", "setting": "[3]", "result": "binds"}
    ]},
    {"molecule": "B6", "values": [
      {"measurement": "Interaction with BD-RING-PHD", "setting": "[4]", "result": "rapid disappearance of resonances"},
      {"measurement": "Resonance perturbations in p300-ZZ in presence of HAT domain", "setting": "p300-ZZ; HSQC, 298K, pH 7.0, HAT (1:2 molar ratio) added first, then peptide", "result": "very small changes in ZZ"},
      {"measurement": "Interaction between isolated HAT and ZZ domains", "setting": "p300-ZZ; HSQC, p300-ZZ with unlabeled HAT (1:2 molar ratio)", "result": "interact only weakly"}
    ]},
    {"molecule": "B7", "values": [
      {"measurement": "Interaction with BD-RING-PHD", "setting": "[4]", "result": "weakened"}
    ]},
    {"molecule": "ARTKQT", "note": "[histone H3 tail (residues 1–6)]", "values": [
      {"measurement": "binding result", "setting": "[5]", "result": "binds"}
    ]},
    {"molecule": "VRTKQT", "note": "[H3A1V1–6]", "values": [
      {"measurement": "fold reduction in binding against the peptide with Ala1", "setting": "[6]", "result": "~3", "unit": "fold"}
    ]}
  ]
}
